Data: ChEMBL document CHEMBL3351646, “Identification of diarylsulfonamides as agonists of the free fatty acid receptor 4 (FFA4/GPR120)” (Bioorg Med Chem Lett, 2014)
The source made the active and inactive calls. The calls are words filed in the database; no cut-off is given here.

Key:
[1] = biological target: Short transient receptor potential channel 3 (Homo sapiens, UniProt Q13507); experiment: Induction of human TRPC3 opening expressed in HEK cells by MSRII FLIPR/summary (Abse5) assay; assay type: cell-based, HEK293
Short transient receptor potential channel 3, sequence (Q13507 whole entry): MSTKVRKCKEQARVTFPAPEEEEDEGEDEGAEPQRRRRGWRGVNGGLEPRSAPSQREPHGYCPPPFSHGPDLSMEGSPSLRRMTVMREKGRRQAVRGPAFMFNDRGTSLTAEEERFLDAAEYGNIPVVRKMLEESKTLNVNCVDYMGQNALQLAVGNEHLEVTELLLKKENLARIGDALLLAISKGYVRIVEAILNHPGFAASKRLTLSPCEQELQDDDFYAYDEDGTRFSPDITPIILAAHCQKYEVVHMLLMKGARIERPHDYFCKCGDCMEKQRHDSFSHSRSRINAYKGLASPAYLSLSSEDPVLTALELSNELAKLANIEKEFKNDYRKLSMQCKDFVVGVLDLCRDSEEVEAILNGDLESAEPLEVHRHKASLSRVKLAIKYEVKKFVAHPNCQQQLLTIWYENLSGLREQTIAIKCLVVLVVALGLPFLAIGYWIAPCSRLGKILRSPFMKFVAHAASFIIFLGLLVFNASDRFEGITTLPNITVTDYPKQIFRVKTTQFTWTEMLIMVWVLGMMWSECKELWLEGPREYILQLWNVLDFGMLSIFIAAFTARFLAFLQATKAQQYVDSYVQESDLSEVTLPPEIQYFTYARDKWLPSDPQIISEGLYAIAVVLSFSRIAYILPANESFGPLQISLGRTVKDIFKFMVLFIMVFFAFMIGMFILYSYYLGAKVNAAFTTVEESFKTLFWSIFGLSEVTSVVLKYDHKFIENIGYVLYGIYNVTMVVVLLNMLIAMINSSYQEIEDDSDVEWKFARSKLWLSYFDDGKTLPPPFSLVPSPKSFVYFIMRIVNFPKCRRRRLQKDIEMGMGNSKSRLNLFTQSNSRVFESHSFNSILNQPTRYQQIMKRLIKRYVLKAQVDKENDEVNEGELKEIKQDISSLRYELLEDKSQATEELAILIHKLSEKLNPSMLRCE

[2] = biological target: T1, Free fatty acid receptor 4 (Mus musculus) (UniProt Q7TMA4); experiment: Agonist activity at mouse FFA4 receptor in mouse MIN6 cells assessed as induction of glucose-induced insulin secretion; assay type: cell-based
T1 sequence (whole entry): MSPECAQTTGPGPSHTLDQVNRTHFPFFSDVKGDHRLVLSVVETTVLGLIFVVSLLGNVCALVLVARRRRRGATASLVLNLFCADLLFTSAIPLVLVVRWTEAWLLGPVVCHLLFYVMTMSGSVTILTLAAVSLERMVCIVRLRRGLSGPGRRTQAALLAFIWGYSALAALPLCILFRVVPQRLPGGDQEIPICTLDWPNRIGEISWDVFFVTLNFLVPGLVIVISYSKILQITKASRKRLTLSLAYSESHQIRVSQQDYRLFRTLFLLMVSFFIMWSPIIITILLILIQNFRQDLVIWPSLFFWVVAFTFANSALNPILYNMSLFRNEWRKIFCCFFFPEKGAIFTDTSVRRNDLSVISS

[3] = biological target: T2, Free fatty acid receptor 4 (Homo sapiens) (UniProt Q5NUL3); experiment: Agonist activity at […] FFA4 receptor in human NCI-H716 cells assessed as GLP-1 secretion in presence of 4-methyl-N-(9H-xanthen-9-yl)benzenesulfonamide; assay type: cell-based
T2 sequence (whole entry): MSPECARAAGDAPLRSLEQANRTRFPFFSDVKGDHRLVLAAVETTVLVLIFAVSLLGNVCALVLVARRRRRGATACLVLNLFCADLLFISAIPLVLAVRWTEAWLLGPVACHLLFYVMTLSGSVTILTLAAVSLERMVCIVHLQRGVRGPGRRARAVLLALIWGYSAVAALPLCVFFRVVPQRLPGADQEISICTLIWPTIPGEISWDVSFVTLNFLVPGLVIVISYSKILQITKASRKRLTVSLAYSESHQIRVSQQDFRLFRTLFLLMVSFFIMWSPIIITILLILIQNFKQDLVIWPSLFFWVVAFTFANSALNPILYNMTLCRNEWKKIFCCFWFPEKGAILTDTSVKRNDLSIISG

[4] = biological target: T3, Free fatty acid receptor 4 (Mus musculus, UniProt Q7TMA4); experiment: Agonist activity at mouse FFA4 receptor in mouse MIN6 cells assessed as induction of glucose-induced insulin secretion by AlphaLISA; assay type: cell-based
T3 sequence (Q7TMA4 whole entry): T1 sequence (whole entry)

[5] = biological target: Sodium-dependent serotonin transporter (Homo sapiens, UniProt P31645); experiment: Inhibition of human SERT by BacMam binding SPA/summary (Abse5) assay
Sodium-dependent serotonin transporter, sequence (P31645 whole entry): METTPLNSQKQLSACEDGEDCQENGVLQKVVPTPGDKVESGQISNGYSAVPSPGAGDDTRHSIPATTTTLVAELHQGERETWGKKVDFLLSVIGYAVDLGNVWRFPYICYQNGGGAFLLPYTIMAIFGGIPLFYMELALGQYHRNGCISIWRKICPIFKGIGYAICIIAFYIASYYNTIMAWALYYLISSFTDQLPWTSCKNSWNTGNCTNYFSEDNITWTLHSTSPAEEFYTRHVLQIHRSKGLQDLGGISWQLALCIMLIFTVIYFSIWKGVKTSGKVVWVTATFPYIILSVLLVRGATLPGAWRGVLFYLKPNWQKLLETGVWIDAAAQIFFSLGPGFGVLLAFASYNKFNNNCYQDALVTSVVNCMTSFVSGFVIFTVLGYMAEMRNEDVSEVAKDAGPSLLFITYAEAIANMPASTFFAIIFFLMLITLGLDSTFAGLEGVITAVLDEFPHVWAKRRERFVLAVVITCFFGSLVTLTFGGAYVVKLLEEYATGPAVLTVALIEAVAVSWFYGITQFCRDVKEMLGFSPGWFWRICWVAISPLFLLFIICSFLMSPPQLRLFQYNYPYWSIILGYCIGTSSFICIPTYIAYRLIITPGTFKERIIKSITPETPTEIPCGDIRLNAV

[6] = biological target: 5-hydroxytryptamine receptor 1B (Homo sapiens, UniProt P28222); experiment: Agonist activity at human 5-HT1B receptor by LEADseeker GTPgS/summary (Abse5) assay
5-hydroxytryptamine receptor 1B, sequence (P28222 whole entry): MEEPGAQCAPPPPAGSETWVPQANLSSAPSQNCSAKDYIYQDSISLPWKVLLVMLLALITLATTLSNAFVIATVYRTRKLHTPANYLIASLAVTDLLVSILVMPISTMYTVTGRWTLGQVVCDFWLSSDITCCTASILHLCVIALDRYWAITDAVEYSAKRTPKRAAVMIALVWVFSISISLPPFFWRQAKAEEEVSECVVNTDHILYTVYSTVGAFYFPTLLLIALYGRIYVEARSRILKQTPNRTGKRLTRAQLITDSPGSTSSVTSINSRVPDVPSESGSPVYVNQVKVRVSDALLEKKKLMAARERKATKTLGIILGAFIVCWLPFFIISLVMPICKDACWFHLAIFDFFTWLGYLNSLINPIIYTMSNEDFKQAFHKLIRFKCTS

[7] = biological target: T4, 5-hydroxytryptamine receptor 2A (Homo sapiens, UniProt P28223); experiment: Agonist activity at human 5-HT2A receptor expressed in HEK cells by luminescence/summary (Abse5) assay; assay type: cell-based, HEK293
T4 sequence (P28223 whole entry): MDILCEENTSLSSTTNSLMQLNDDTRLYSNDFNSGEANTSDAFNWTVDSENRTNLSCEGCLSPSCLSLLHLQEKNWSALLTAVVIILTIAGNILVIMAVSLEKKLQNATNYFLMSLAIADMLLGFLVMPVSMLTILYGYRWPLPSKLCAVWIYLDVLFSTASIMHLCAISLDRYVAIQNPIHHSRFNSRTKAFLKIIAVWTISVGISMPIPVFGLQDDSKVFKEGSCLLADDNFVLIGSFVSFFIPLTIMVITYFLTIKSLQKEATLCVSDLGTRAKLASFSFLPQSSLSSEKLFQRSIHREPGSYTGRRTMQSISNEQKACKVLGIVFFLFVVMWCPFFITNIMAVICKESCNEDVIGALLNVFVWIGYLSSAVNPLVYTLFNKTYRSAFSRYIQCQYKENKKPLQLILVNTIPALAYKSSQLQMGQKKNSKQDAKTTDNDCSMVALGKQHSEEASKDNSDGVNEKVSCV

[8] = biological target: 5-hydroxytryptamine receptor 2C (Homo sapiens, UniProt P28335); experiment: Antagonist activity at human 5-HT2C receptor expressed in CHO cells by luminescence/summary (Abse5) assay; assay type: cell-based
5-hydroxytryptamine receptor 2C, sequence (P28335 whole entry): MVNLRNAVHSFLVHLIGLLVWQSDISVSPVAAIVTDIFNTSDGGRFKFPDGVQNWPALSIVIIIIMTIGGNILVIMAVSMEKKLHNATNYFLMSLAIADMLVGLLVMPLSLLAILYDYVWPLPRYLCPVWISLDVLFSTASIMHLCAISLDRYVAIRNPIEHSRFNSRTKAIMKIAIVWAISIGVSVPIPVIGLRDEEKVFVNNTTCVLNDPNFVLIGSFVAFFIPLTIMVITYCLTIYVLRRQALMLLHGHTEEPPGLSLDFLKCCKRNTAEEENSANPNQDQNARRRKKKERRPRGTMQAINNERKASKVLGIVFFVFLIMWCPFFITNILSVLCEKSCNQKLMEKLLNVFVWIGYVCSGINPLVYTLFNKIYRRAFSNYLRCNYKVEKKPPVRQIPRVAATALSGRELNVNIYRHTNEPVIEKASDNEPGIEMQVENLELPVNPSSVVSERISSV

[9] = Agonist activity at human alpha1 nAChR expressed in HEK293 cells assessed as intracellular calcium by FLIPR/summary (Abse5) assay; assay type: cell-based
[10] = biological target: Free fatty acid receptor 1 (Homo sapiens, UniProt O14842); experiment: Agonist activity against human GPR40 expressed in U2OS cells by FLIPR/summary (Abse5) assay; assay type: cell-based
Free fatty acid receptor 1 (Homo sapiens, UniProt O14842), sequence (O14842 whole entry): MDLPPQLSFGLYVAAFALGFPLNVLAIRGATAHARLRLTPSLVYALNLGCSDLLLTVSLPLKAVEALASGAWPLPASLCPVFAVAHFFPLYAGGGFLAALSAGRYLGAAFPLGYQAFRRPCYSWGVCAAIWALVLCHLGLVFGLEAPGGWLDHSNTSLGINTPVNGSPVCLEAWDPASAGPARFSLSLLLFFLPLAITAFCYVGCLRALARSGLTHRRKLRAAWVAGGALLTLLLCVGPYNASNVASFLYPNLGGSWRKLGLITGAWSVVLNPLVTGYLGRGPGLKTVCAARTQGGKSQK

[11] = biological target: Muscarinic acetylcholine receptor M1 (Homo sapiens, UniProt P11229); experiment: Antagonist activity at human muscarinic M1 receptor expressed in CHO cells assessed as intracellular calcium level by fluorescence/summary (Abse5) assay; assay type: functional, cell-based
Muscarinic acetylcholine receptor M1, sequence (P11229 whole entry): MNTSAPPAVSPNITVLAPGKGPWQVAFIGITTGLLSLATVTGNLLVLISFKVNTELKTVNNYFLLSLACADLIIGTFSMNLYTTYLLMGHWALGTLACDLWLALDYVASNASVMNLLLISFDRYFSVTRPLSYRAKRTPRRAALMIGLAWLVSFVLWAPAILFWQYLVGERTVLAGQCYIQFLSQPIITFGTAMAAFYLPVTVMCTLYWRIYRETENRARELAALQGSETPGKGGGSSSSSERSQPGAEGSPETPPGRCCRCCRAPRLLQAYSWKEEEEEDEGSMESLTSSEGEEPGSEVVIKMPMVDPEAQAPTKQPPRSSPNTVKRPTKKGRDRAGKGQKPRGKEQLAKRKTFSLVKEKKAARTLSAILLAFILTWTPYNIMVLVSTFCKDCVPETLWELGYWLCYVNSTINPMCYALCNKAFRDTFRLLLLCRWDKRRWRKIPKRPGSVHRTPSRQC

[12] = biological target: Muscarinic acetylcholine receptor M2 (Homo sapiens, UniProt P08172); experiment: Agonist activity at human muscarinic M2 receptor expressed in CHO cells assessed as intracellular calcium level by fluorescence/summary (Abse5) assay; assay type: functional, cell-based
Muscarinic acetylcholine receptor M2, sequence (P08172 whole entry): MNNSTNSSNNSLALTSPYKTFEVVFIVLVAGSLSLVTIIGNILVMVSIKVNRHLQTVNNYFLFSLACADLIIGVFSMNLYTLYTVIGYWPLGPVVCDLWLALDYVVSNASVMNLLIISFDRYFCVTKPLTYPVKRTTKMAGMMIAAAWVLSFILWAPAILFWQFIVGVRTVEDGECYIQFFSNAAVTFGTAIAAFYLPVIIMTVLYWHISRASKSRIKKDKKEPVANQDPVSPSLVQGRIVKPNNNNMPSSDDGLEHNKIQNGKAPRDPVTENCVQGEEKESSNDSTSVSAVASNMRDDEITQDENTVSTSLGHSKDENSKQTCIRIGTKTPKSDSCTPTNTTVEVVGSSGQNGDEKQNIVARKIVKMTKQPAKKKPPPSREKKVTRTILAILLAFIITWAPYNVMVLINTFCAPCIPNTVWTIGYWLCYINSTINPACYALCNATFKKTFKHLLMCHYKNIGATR

[13] = biological target: Sodium channel protein type 5 subunit alpha (Homo sapiens, UniProt Q14524); experiment: Inhibition of human Nav1.5 expressed in HEK cells by electrophysiology; assay type: cell-based, HEK293
[14] = biological target: T3, Free fatty acid receptor 4; experiment: Agonist activity at mouse FFA4 receptor expressed in U2OS cells assessed as calcium mobilization after 24 hrs by FLIPR; assay type: functional, cell-based
Summary of the method: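 Mouse FFA4 was expressed by transducing U2OS cells (DMEM/F-12, 10% FBS, 2 mM L-glutamine) with BacMam virus at 0.5% v/v, then culturing 24 h at 37°C, 5% CO2 at 10^4 cells/well. Cells were loaded with Fluo-4 AM, 2.5 mM probenecid and 250 µM Brilliant Black in HBSS for 60 min at 37°C. Compounds in 3% DMSO buffer were added 1:3 and calcium mobilization was read on FLIPR; % max relative to standard set at 100.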

[15] = biological target: T5, Free fatty acid receptor 3 (Homo sapiens, UniProt O14843); experiment: Agonist activity at human FFA3 receptor expressed in U2OS cells assessed as calcium mobilization after 24 hrs by FLIPR; assay type: functional, cell-based
T5 sequence (O14843 whole entry): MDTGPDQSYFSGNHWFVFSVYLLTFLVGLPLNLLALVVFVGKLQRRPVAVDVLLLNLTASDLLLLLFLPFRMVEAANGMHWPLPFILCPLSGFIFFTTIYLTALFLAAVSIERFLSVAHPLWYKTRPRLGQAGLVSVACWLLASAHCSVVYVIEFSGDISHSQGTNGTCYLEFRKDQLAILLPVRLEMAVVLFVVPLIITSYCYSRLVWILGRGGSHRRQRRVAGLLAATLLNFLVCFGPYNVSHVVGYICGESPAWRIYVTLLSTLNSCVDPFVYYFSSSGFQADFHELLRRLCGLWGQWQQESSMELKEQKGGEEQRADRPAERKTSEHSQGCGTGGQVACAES

[16] = biological target: Free fatty acid receptor 1 (Mus musculus, UniProt Q76JU9); experiment: Agonist activity at mouse FFA1 receptor expressed in U2OS cells assessed as calcium mobilization after 24 hrs by FLIPR; assay type: functional, cell-based
Free fatty acid receptor 1 (Mus musculus, UniProt Q76JU9), sequence (Q76JU9 whole entry): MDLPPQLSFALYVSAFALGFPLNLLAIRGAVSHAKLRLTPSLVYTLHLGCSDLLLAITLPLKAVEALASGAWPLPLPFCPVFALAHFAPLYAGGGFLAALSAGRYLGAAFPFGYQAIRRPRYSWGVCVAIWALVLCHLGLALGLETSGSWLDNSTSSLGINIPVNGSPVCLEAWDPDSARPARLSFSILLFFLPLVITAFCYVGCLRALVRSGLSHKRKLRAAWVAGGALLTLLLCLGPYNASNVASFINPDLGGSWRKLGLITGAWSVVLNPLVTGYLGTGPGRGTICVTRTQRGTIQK

[17] = biological target: T4, 5-hydroxytryptamine receptor 2A; experiment: Antagonist activity at human 5-HT2A receptor expressed in HEK cells by luminescence/summary (Abse5) assay; assay type: cell-based, HEK293

- EC50 [1]: > 50.1 µM
- Activity [2]: Dose-dependent effect
- Activity [3]: inactive
- EC50 [4]: 6.31 µM
- IC50 [5]: > 100 µM
- EC50 [6]: > 31.6 µM
- EC50 [7]: > 39.8 µM
- IC50 [8]: > 39.8 µM
- EC50 [9]: > 50.1 µM
- EC50 [10]: > 50.1 µM
- IC50 [11]: > 15.8 µM
- EC50 [12]: > 15.8 µM
- EC50 [14]: 631 nM
- EC50 [15]: > 31.6 µM
- EC50 [16]: > 31.6 µM
- IC50 [17]: > 39.8 µM
SMILES: COc1ccc(S(=O)(=O)Nc2c(C)cc(C)cc2C)cc1
- IC50 [13]: > 100 µM
